Results on 7 molecules are retold here after publication PMC5966020 (Journal of medicinal chemistry, 2018).

For orientation: Ki means the equilibrium dissociation constant of an inhibitor or competing ligand from its target. By IC50 is commonly meant the concentration that inhibits the measured activity by half. Usually logP stands for a log measure of how a compound divides between an organic and an aqueous phase. A lower logP goes with lower lipophilicity.

Read-outs that look alike come from different tables or passages of the source.

Data set [1] addresses T1, rat brain MAGL (Rattus norvegicus, UniProt Q8R431).
T1 sequence (Q8R431 1-303): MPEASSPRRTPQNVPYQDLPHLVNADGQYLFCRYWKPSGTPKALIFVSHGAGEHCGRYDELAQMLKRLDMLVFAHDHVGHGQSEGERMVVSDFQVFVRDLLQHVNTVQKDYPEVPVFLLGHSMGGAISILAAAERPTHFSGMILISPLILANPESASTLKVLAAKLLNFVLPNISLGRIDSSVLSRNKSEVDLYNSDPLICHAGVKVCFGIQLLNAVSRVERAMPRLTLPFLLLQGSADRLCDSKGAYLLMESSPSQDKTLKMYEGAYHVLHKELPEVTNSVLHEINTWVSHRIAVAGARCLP
The data set can be described thus: [3H]2-OG hydrolysis assay. The class given is biochemical. Conditions: for IC50: IC50, inhibition of [3H]2-OG hydrolysis, 0.5 μM [3H]2-OG; for pIC50 in [3H]2-OG assay: positive control. The essentials:
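Rat brain preparation, test compound and buffer (10 mM Tris-HCl, 1 mM EDTA, pH 7.4) were preincubated 0–60 min. [3H]2-OG diluted with unlabelled 2-OG was then added to 0.5 μM final, with 0.125% w/v fatty acid-free BSA. Kinetics: no preincubation, 2 min incubation. Reversibility: 60 min preincubation, then 20-fold dilution. JZL184 was the positive control. Means of 3–4 runs.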

In data set [2] the target is T2, human recombinant MAGL (hMAGL) (Homo sapiens, UniProt Q99685).
T2 sequence (Q99685 1-303): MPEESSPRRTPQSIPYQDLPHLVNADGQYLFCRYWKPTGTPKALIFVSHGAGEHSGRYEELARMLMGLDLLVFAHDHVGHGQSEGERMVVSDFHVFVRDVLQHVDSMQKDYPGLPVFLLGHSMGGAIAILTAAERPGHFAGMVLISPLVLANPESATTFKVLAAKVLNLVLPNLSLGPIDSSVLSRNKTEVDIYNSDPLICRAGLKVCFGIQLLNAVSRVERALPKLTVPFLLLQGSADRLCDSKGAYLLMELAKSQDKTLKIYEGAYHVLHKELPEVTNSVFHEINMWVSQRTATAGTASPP
Briefly: human recombinant MAGL inhibition enzyme assay. The data set is classed as biochemical. The essentials:
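Commercial MAGL inhibitor screening kit with human recombinant enzyme, run per the manufacturer's instructions. JZL195 was the positive control. IC50 from dose-response curve fitting, averaged over 3–5 runs.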

In a further data set the target is T3, FAAH (Rattus norvegicus, UniProt P97612).
T3 sequence (P97612 1-579): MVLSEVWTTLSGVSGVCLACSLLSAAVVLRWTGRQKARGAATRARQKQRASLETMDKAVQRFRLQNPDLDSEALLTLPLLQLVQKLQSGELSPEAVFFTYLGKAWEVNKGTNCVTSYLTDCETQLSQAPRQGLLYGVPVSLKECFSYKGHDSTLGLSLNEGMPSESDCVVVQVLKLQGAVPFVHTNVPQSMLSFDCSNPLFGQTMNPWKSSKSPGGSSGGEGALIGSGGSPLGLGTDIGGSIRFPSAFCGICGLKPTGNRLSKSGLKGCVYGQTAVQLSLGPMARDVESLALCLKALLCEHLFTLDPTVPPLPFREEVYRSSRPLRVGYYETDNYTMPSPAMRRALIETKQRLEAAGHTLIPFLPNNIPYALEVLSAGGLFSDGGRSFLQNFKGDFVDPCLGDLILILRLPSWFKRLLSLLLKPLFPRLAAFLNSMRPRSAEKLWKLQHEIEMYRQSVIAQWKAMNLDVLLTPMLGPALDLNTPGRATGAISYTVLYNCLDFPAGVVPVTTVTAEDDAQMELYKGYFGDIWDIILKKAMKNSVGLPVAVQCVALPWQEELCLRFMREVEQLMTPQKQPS
The data set can be described thus: [3H]AEA hydrolysis assay. The class given is biochemical.

A further data set has as its target CB1 (Homo sapiens, UniProt P21554). The data set can be described thus: CB1 receptor agonist and antagonist assays. The data set is classed as cell-based. Conditions: up to 30 μM concentration. The essentials: (§1)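 Run by the NIMH Psychoactive Drug Screening Program to its published protocols, in agonist and antagonist formats. CP55940 was the agonist control at both receptors. Rimonabant was the CB1 antagonist control and SR144528 the CB2 antagonist control. Dose-response curves were generated, averaged over 3–5 runs.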

For a further data set, the target named is CB2 (Homo sapiens, UniProt P34972). The data set can be described thus: CB2 receptor agonist and antagonist assays. The class given is cell-based. The settings on record: up to 30 μM concentration. A digest of the protocol:
as §1

In another data set the target is T4, ABHD6 (Mus musculus, UniProt Q8R2Y0).
T4 sequence (Q8R2Y0 1-336): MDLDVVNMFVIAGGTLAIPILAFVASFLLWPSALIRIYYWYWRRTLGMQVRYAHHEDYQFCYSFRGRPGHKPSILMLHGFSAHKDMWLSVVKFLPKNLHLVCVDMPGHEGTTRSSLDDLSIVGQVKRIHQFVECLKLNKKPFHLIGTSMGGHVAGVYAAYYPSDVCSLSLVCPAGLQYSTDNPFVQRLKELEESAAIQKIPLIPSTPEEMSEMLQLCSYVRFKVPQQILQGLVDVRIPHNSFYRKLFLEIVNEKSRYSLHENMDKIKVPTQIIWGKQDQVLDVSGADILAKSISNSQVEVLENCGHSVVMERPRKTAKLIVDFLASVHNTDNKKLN
The data set can be described thus: activity based protein profiling. The data set is classed as biochemical. The settings on record: up to 10 μM concentration. The essentials: (§2)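 Mouse brain membrane proteome (1 mg/mL) preincubated with DMSO or test compound (1 and 10 μM) for 30 min at 37 °C. FP-rhodamine (1 μM final) was then added for 1–180 min at room temperature. Samples were separated by SDS-PAGE and read by in-gel fluorescence. Band intensity is given relative to DMSO (100%). MJN110 was the positive control; 3 runs.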

A further data set deals with T5, ABHD12 (Mus musculus, UniProt Q99LR1).
T5 sequence (Q99LR1 1-398): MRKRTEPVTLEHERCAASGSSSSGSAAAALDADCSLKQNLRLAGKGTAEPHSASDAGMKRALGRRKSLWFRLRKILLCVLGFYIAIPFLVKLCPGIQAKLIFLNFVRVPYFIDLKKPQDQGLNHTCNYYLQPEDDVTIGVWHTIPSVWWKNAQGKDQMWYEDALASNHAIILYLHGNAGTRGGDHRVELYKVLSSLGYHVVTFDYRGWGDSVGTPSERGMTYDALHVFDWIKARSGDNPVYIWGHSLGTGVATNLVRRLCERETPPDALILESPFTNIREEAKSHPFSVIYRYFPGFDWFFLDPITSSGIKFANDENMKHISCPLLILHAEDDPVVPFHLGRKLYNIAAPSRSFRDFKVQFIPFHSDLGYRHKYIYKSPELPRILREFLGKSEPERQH
Briefly: activity based protein profiling. The class given is biochemical. The settings on record: up to 10 μM concentration. The essentials:
as §2

The nature of data set [3]: LogP by shake flask method. The class given is physicochemical. Conditions: n-octanol/water. A digest of the protocol: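 n-Octanol/water liquid-liquid partition ('shake flask'), following the OECD 107 guideline. Compound quantified in each phase by LC-MS; n = 3.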
The target of data set [4] is T1, rat brain MAGL. The settings on record: read-out: IC50, inhibition of [3H]2-OG hydrolysis, cited from earlier work.
The test system of a further data set is brain. The data set can be described thus: PET brain uptake of 19. Conditions: in vivo.

Sequence of CB2 (P34972 whole entry, species assumed): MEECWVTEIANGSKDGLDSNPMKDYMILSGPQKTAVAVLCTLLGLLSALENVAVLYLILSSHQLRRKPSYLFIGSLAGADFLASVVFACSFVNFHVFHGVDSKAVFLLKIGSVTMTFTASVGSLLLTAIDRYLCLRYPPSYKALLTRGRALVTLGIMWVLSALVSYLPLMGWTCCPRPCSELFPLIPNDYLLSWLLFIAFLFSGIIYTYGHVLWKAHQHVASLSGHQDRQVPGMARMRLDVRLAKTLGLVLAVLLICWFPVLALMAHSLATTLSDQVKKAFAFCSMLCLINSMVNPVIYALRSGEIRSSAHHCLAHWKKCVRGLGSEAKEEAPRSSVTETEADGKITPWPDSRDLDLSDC
Sequence of CB1 (P21554 whole entry, species assumed): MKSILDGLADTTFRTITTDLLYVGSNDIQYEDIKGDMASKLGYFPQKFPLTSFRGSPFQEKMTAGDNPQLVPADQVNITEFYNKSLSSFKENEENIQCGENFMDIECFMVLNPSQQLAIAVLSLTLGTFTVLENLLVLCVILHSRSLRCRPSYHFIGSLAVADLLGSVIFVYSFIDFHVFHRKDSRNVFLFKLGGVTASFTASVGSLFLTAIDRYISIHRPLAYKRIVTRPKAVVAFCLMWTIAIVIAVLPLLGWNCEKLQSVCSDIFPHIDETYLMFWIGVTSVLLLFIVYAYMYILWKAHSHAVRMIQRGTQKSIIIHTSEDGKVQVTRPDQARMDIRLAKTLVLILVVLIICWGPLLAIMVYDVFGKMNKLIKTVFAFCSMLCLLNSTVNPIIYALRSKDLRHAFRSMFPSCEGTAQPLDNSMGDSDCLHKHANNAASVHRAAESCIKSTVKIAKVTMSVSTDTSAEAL

`COc1ccc(-c2noc(C3CN(C(=O)OC(C(F)(F)F)C(F)(F)F)C3)n2)cc1` [Compound 10, 1,1,1,3,3,3-hexafluoropropan-2-yl 3-(3-(4-methoxyphenyl)-1,2,4-oxadiazol-5-yl)azetidine-1-carboxylate]: the Ki at rat brain MAGL [1] turned out to be 1.03 nM. In addition, the time-dependency of inhibition result on rat brain MAGL [1] (0.2, 0.6 and 1 nM inhibitor) was “time-dependent inhibition”. Also, the half-inhibitory concentration (IC50) against rat brain MAGL [1] (60 min of pre-incubation) amounted to 0.68 nM; at rat brain MAGL [1] (without pre-incubation), 3.9 nM; in data set [2], 12.7 nM. For the same molecule, at rat brain MAGL [1] (dilution experiments and ABPP time course), the binding mechanism entry is reported as “irreversible binding mechanism”. At FAAH, the “selectivity towards MAGL over FAAH” value was 30–50 fold. Also, the “interaction with CB1” value at CB1 is on record as “No significant interactions”. In addition, the “interaction with CB2” value on CB2 is given as “No significant interactions”. Also, the “interaction with ABHD6” value at ABHD6 is on record as “No significant interactions”. Besides, the “interaction with ABHD12” value on ABHD12 is recorded as “No significant interactions”. Besides, the lipophilicity (logP) in data set [3] stood at 1.23 ± 0.1.
In the case of `O=C(Oc1ccc([N+](=O)[O-])cc1)N1CCN(Cc2cccc(Oc3ccccc3)c2)CC1` [JZL195, reference compound], the “block of human recombinant MAGL hydrolysis” value in data set [2] (4.4 μM, positive control) is given as “completely blocked”.
Turning to `O=C(Oc1ccc([N+](=O)[O-])cc1)N1CCC(C(O)(c2ccc3c(c2)OCO3)c2ccc3c(c2)OCO3)CC1` [JZL184], the “pIC50 in [3H]2-OG assay” value against rat brain MAGL [1] (60 min preincubation) is on record as 8.24±0.02; on rat brain MAGL [1] (without preincubation), 6.46±0.04. The IC50 is 350 nM on rat brain MAGL [4] (preincubation 0 min), 12 nM at rat brain MAGL [4] (preincubation 30 min) and 5.8 nM on rat brain MAGL [4] (preincubation 60 min).
As to `O=C(OC(C(F)(F)F)C(F)(F)F)N1CC(c2nc(-c3ccc(F)cc3)no2)C1` [Compound 8, 1,1,1,3,3,3-hexafluoropropan-2-yl 3-(3-(4-fluorophenyl)-1,2,4-oxadiazol-5-yl)azetidine-1-carboxylate], in [2], the IC50 amounted to 13.4 nM. Also, in [3], the logP was found to be 1.45 ± 0.01.
`O=C(OC(C(F)(F)F)C(F)(F)F)N1CC(c2nc(-c3cccc(F)c3)no2)C1` [Compound 9, 1,1,1,3,3,3-hexafluoropropan-2-yl 3-(3-(3-fluorophenyl)-1,2,4-oxadiazol-5-yl)azetidine-1-carboxylate] displayed a logP in [3] of 1.42 ± 0.11.
With `COc1cccc(-c2noc(C3CN(C(=O)OC(C(F)(F)F)C(F)(F)F)C3)n2)c1` [Compound 11, 1,1,1,3,3,3-hexafluoropropan-2-yl 3-(3-(3-methoxyphenyl)-1,2,4-oxadiazol-5-yl)azetidine-1-carboxylate], in data set [3], the lipophilicity (logP) is 1.17 ± 0.14.
Consider `O=C(OC(C(F)(F)F)C(F)(F)F)N1CC(c2nc(-c3ccc(F)cc3)no2)C1` [Compound 19, ^11C-carbonyl labeled 1,1,1,3,3,3-hexafluoropropan-2-yl 3-(3-(4-fluorophenyl)-1,2,4-oxadiazol-5-yl)azetidine-1-carboxylate], for which the “peak SUV in brain” value in the data set with brain is “ca. 1.4 SUV”.
